Test results reported in ChEMBL document CHEMBL4266015, “Scaffold Ranking and Positional Scanning Identify Novel Neurite Outgrowth Promoters with Nanomolar Potency” (2018).

How the values were obtained:
Assay type in all cases: functional, Hippocampal neurone
[1] = Induction of neurite outgrowth in rat hippocampal neurons assessed as neurite total length at 250 ng/ml after 48 hrs relative to control
Procedure, shortened: (§1)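 E18 rat hippocampal neurons were plated on PDL at 1800 cells/well in NbActive4, adhered 2 h, then treated with compound prediluted in medium at 4× final for 48 h. Cells were fixed, stained for βIII-tubulin, imaged and auto-traced. Mean neurite total length is a percentage of DMSO vehicle wells on the same plate. ML-7 was the positive control and plates with Z-factor >0.5 were accepted.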

[2] = Induction of neurite outgrowth in rat hippocampal neurons assessed as neurite total length at 125 ng/ml after 48 hrs relative to control; procedure, shortened: as §1
[3] = Induction of neurite outgrowth in rat hippocampal neurons assessed as neurite total length at 31.25 ng/ml after 48 hrs relative to control; procedure, shortened: as §1
[4] = Induction of neurite outgrowth in rat hippocampal neurons assessed as neurite total length at 500 ng/ml after 48 hrs relative to control; procedure, shortened: as §1
[5] = Induction of neurite outgrowth in rat hippocampal neurons assessed as neurite total length after 48 hrs
Procedure, shortened: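 Dissociated E18 rat hippocampal neurons were seeded on PDL-coated plates at 1800 cells/well in NbActive4 and allowed to adhere 2 h. Compounds were prediluted in medium at 4× final and added, then cells were grown 48 h (2 DIV). Wells were fixed, immunostained for βIII-tubulin and imaged by automated tracing. ED200% and ED300% values were linearly interpolated from dose-response curves of mean neurite total length.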

[6] = Induction of neurite outgrowth in rat hippocampal neurons assessed as neurite total length at 62.5 ng/ml after 48 hrs relative to control; procedure, shortened: as §1
[7] = Induction of neurite outgrowth in rat hippocampal neurons assessed as neurite total length at 15.625 ng/ml after 48 hrs relative to control; procedure, shortened: as §1

In the case of `CC1CCC(CN2C(=S)N(CCCC[C@H]3CNC(C4CCCC4)=N3)C[C@H]2C)CC1` (stereo not given in full), the Activity [1] is reported as 257.3%, the Activity [2] is reported as 230.7% and the Activity [3] is reported as 128.3%. The Activity [4] was 322.3%, the ED200 [5] was 130 nM and the ED300 [5] was 282 nM. It also gave an Activity [6] of 168.1% and an Activity [7] of 94.61%.

For `CC1CCC(CN2C(=S)N(CCCC[C@H]3CNC(C4CCCC4)=N3)C[C@H]2c2ccccc2)CC1` (stereo not given in full), the Activity [1] was 270.8%, the Activity [2] was 286.2% and the Activity [3] was 271.9%. The Activity [4] was 229.6%, the ED200 [5] was 2 nM and the ED300 [5] was greater than 520 nM. The Activity [6] was 305.6% and the Activity [7] was 251%.

`CCC(C)CC1=N[C@@H](CCCCN2C[C@@H](CC(C)C)N(CCCCC(C)C)C2=S)CN1` (stereo not given in full) showed an Activity [1] of 258.7%, an Activity [2] of 254% and an Activity [3] of 179.8%. It also gave an Activity [4] of 239.5%, an Activity [6] of 222.6% and an Activity [7] of 122.8%.

Compound `CC(C)CCCCN1C(=S)N(CCCC[C@H]2CNC(CC3CCCC3)=N2)C[C@H]1C` has an Activity [1] of 264.8%, an Activity [2] of 213.9% and an Activity [3] of 137.9%. For the same compound, the Activity [4] was 323.7%, the Activity [6] was 175.9% and the Activity [7] was 113.8%.

`CC(C)CCCCN1C(=S)N(CCCC[C@H]2CNC(CCCCc3ccccc3)=N2)C[C@H]1c1ccccc1` gave an Activity [1] of 253.9%, an Activity [2] of 259.1% and an Activity [3] of 170.2%. The Activity [4] was 225.1%, the Activity [6] was 172.4% and the Activity [7] was 113.8%.

In the case of `CC(C)C[C@@H]1CN(CCCC[C@H]2CNC(C3CCCC3)=N2)C(=S)N1CC1CCC(C)CC1` (stereo not given in full), the Activity [1] is reported as 238.5%, the Activity [2] is reported as 311.6% and the Activity [3] is reported as 255.4%. The Activity [4] was 263%, the ED200 [5] was 4 nM and the ED300 [5] was 25 nM. For the same compound, the Activity [6] was 253.6% and the Activity [7] was 169.9%.

For `S=C1N(CCCC[C@H]2CNC(C3CCCC3)=N2)C[C@@H](c2ccccc2)N1CCC1CCCCC1`, the Activity [1] was 232.4%, the Activity [2] was 261.9% and the Activity [3] was 251.5%. It also gave an Activity [4] of 185.9%, an ED200 [5] of 7 nM and an ED300 [5] of 91 nM. For the same compound, the Activity [6] was 260.5% and the Activity [7] was 182.3%.

In the case of `CC(C)C[C@@H]1CN(CCCC[C@H]2CNC(C3CCCC3)=N2)C(=S)N1CCC1CCCCC1`, the Activity [1] is reported as 277.2%, the Activity [2] is reported as 282.9% and the Activity [3] is reported as 256.5%. For the same compound, the Activity [4] was 248.7%, the ED200 [5] was 4 nM and the ED300 [5] was greater than 543 nM. The Activity [6] was 271% and the Activity [7] was 194.9%.

`CCC(C)CC1=N[C@@H](CCCCN2C[C@@H](C)N(CCC3CCC(C)CC3)C2=S)CN1` (stereo not given in full) gave an Activity [1] of 266.7%, an Activity [2] of 166.2% and an Activity [3] of 134.9%. The Activity [4] was 293.6%, the Activity [6] was 150% and the Activity [7] was 97.33%.

`CCC(C)CC1=N[C@@H](CCCCN2C[C@@H](c3ccccc3)N(CCCCC(C)C)C2=S)CN1` (stereo not given in full) gave an Activity [1] of 265.8%, an Activity [2] of 263.7% and an Activity [3] of 179.4%. The Activity [4] was 276.3%, the Activity [6] was 252.8% and the Activity [7] was 121.4%.

`CC(C)C[C@@H]1CN(CCCC[C@H]2CNC(CCCCc3ccccc3)=N2)C(=S)N1CCCC1CCCCC1` gave an Activity [1] of 267.3%, an Activity [2] of 200.8% and an Activity [3] of 135.5%. For the same compound, the Activity [4] was 246.8%, the Activity [6] was 199.3% and the Activity [7] was 114%.

For `CCC(C)C1=N[C@@H](CCCCN2C[C@@H](c3ccccc3)N(CC3CCC(C)CC3)C2=S)CN1` (stereo not given in full), the Activity [1] was 255.9%, the Activity [2] was 301.9% and the Activity [3] was 256.2%. It also gave an Activity [4] of 279.8%, an ED200 [5] of 5 nM and an ED300 [5] of 54 nM. For the same compound, the Activity [6] was 296.7% and the Activity [7] was 190%.

`CC(C)CCCCN1C(=S)N(CCCC[C@H]2CNC(CCCCc3ccccc3)=N2)C[C@H]1CC(C)C` showed an Activity [1] of 265.6%, an Activity [2] of 237.1% and an Activity [3] of 145.3%. The Activity [4] was 239.9%, the Activity [6] was 194.1% and the Activity [7] was 127.4%.
